According to paper PMC4829350 (Biochimica et biophysica acta, 2014):
Where two headings read alike, the source gives them in different places. Residues, ends and D or L forms follow the SMILES beside them. *: point of attachment. Cbz = O=C(OCc1ccccc1)*

Experiments:
[1] = test system: naked mole-rat proteasome (ChT-L activity) with HSPs of NMR cytosol/supernatant; assay type: biochemical, Heterocephalus glaber; conditions: for effect on inhibition resistance / sensitivity to inhibition: NMR cytosolic fraction or SNNMR + Prot, 20 μM MG132
Procedure, shortened: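 HSP antibodies (anti-HSP72, -HSP40, -HSP25 or -HSP90; 10pg to 400pg, serially diluted in PBS/50% glycerol) or small-molecule HSP72 inhibitors (25nM to 1000nM; 10μM to 1000μM) added to NMR cytosolic lysate or 100,000xg supernatant. Incubated 1hr at 30°C with 1mM ATP. Human 26S or partially purified NMR proteasome then added. ChT-L activity read with Suc-LLVY-AMC ± 20μM MG132, as pmol AMC/min/μg protein.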

[2] = test system: human 26S proteasome [h26S] in SNNMR; assay type: biochemical; conditions: h26S in SNNMR challenged with MG132
Procedure, shortened: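 Naked mole-rat liver cytosolic lysate or its high-speed supernatant was incubated at 30°C for 1hr with 1mM ATP plus anti-chaperone antibodies (HSP72, HSP40, HSP25, HSP90; 10pg–400pg) or HSP72 inhibitors (25nM–1000nM or 10μM–1000μM). Purified human 26S proteasome was then added, and ChT-L activity was read with Suc-LLVY-AMC ± 20μM MG132.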

[3] = biological target: T1, ChT-L active center of the proteasome (mouse) (Mus musculus, UniProt O55234); experiment: Peptidolytic assay, ChT-L activity, mouse liver subcellular fractions; assay type: biochemical
T1 sequence (O55234 60-264): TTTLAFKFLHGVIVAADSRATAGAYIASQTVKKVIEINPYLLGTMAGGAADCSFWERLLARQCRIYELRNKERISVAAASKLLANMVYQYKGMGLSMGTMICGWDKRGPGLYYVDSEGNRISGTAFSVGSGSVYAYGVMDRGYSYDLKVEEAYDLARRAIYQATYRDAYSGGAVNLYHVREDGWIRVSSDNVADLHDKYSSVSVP

[4] = biological target: T2, T-L active center of the proteasome (mouse) (Mus musculus, UniProt P70195); experiment: Peptidolytic assay, T-L activity, mouse liver subcellular fractions; assay type: biochemical
T2 sequence (P70195 44-277): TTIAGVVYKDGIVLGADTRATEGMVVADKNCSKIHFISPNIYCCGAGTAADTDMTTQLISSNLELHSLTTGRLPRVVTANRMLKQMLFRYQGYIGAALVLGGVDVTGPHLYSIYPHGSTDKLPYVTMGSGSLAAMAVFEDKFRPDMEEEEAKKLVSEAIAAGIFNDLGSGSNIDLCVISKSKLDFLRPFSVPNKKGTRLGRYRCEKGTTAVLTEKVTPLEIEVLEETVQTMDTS
Procedure, shortened: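 Female mice aged 4–6 months; liver split into cytosolic, microsomal and nuclear fractions. T-L activity was read with a fluorogenic AMC peptide, against an AMC standard curve, as pmol AMC/min/μg protein. Inhibitor classes were titrated: boronate 5nM–10μM, lactone 0.2μM–8μM, aldehyde and vinyl sulfone 10μM–250μM. IC50 was taken as 50% activity loss, from exponential-decay or sigmoidal fits.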

[5] = test system: ProtNMR (naked mole-rat partially purified proteasome); assay type: biochemical, Heterocephalus glaber
[6] = biological target: T3, ProtMS (mouse partially purified proteasome) (Mus musculus, UniProt O55234); assay type: biochemical
T3 sequence (O55234 60-264): T1 sequence (O55234 60-264)

[7] = biological target: ChT-L active center of the proteasome (NMR) (Heterocephalus glaber, UniProt G5ASK0); experiment: Peptidolytic assay, ChT-L activity, naked mole-rat liver subcellular fractions; assay type: biochemical
[8] = biological target: T-L active center of the proteasome (NMR) (Heterocephalus glaber, UniProt A0A0P6JE03); experiment: Peptidolytic assay, T-L activity, naked mole-rat liver subcellular fractions; assay type: biochemical; conditions: read-out: T-L IC50 NMR, cytosolic fraction, ± S.E.
[9] = biological target: human 26S proteasome [h26S] (Homo sapiens, UniProt P20618+P28074); experiment: ChT-L activity of purified human 26S proteasome with supernatants or fractions; assay type: biochemical; conditions: 10 nM BZ
[10] = ChT-L IC50 Ms, cytosolic fraction, ± S.E.
[11] = sample ProtNMR + FT, 20 μM MG132
[12] = sample ProtNMR + FT, 50 μM MG132
[13] = sample ProtNMR + R, 20 μM MG132
[14] = sample ProtNMR + R, 50 μM MG132
[15] = sample ProtNMR + SN, 20 μM MG132
[16] = sample ProtNMR + SN, 50 μM MG132
[17] = sample ProtMS + FT, 20 μM MG132
[18] = sample ProtMS + FT, 50 μM MG132
[19] = sample ProtMS + SN, 20 μM MG132
[20] = sample ProtMS + SN, 50 μM MG132

## N#Cc1ccc(COC[C@H]2O[C@@H](n3c(NCc4ccc(Cl)c(Cl)c4)nc4c(N)ncnc43)[C@H](O)[C@@H]2O)cc1 [VER155008]
[1]
  effect on inhibition resistance / sensitivity to inhibition: did not disrupt the inhibition resistance
[1]; titration 25nM to 1000nM
  effect on proteasome activity associated with SNNMR: had no effect
[2]
  effect on inhibition resistance: did not disrupt the inhibition resistance

## CC(=O)N[C@@H](CSC(=O)[C@]1([C@@H](O)C(C)C)NC(=O)[C@H](C)[C@@H]1O)C(=O)O [LC, lactacystin]
[3]; [10]
  IC50: 0.156 ± 0.005 µM

## CC(C)C[C@@H](C=O)NC(=O)[C@H](CC(C)C)NC(=O)[C@H](CC(C)C)NC(=O)OCc1ccccc1 [MG132, N-(benzyl-oxycarbonyl) leucinyl-leucinyl-leucinal] (Cbz-Leu-Leu-Leu-aldehyde)
[3]; [10]
  IC50: 8.22 ± 2.75 µM
[3]; ChT-L IC50 Ms, microsomal fraction
  IC50: 0.99 µM
[3]; ChT-L IC50 Ms, nuclear fraction, ± S.E.
  IC50: 4.6 ± 1.62 µM
[4]; T-L IC50 Ms, cytosolic fraction, ± S.E.
  IC50: 14.6 ± 4.4 µM
[4]; T-L IC50 Ms, microsomal fraction
  IC50: 6.63 µM
[4]; T-L IC50 Ms, nuclear fraction, ± S.E.
  IC50: 12.8 ± 4.7 µM
[5]; sample ProtNMR + FT (flow-through), 10 μM MG132
  ChT-L activity, Mean ± SE: 40 ± 18 pmol AMC/min/μg protein
[5]; sample ProtNMR + FT, 10 μM MG132
  % Inhibition: 83.1%
[5]; [11]
  % Inhibition: 88.6%
  ChT-L activity, Mean ± SE: 27 ± 18 pmol AMC/min/μg protein
[5]; [12]
  % Inhibition: 93.2%
  ChT-L activity, Mean ± SE: 16 ± 13 pmol AMC/min/μg protein
[5]; sample ProtNMR + R (retentate), 10 μM MG132
  ChT-L activity, Mean ± SE: 542 ± 181 ^# pmol AMC/min/μg protein
[5]; sample ProtNMR + R, 10 μM MG132
  % Inhibition: 31.0%
[5]; [13]
  % Inhibition: 39.0%
  ChT-L activity, Mean ± SE: 479 ± 146 ^# pmol AMC/min/μg protein
[5]; [14]
  % Inhibition: 51.8%
  ChT-L activity, Mean ± SE: 378 ± 104 ^# pmol AMC/min/μg protein
[5]; sample ProtNMR + SN (NMR supernatant), 10 μM MG132
  ChT-L activity, Mean ± SE: 488 ± 58 ^# pmol AMC/min/μg protein
[5]; sample ProtNMR + SN, 10 μM MG132
  % Inhibition: 51.7%
[5]; [15]
  % Inhibition: 50.6%
  ChT-L activity, Mean ± SE: 499 ± 71 ^# pmol AMC/min/μg protein
[5]; [16]
  % Inhibition: 67.7%
  ChT-L activity, Mean ± SE: 327 ± 104 ^# pmol AMC/min/μg protein
[5]; sample ProtNMR, 10 μM MG132
  % Inhibition: 86.0%
  ChT-L activity, Mean ± SE: 72 ± 13 pmol AMC/min/μg protein
[5]; sample ProtNMR, 20 μM MG132
  % Inhibition: 91.6%
  ChT-L activity, Mean ± SE: 43 ± 0.3 pmol AMC/min/μg protein
[5]; sample ProtNMR, 50 μM MG132
  % Inhibition: 95.5%
  ChT-L activity, Mean ± SE: 23 ± 1.0 pmol AMC/min/μg protein
[6]; sample ProtMS + FT (flow-through), 10 μM MG132
  ChT-L activity, Mean ± SE: 17 ± 0.3 pmol AMC/min/μg protein
[6]; sample ProtMS + FT, 10 μM MG132
  inhibition at 10 µM: 85.5%
[6]; [17]
  ChT-L activity, Mean ± SE: 15 ± 3.0 pmol AMC/min/μg protein
  inhibition at 20 µM: 87.2%
[6]; [18]
  ChT-L activity, Mean ± SE: 3.0 ± 1.9 pmol AMC/min/μg protein
  inhibition at 50 µM: 97.4%
[6]; sample ProtMS + R (retentate), 10 μM MG132
  ChT-L activity, Mean ± SE: 178 ± 72 ^# pmol AMC/min/μg protein
[6]; sample ProtMS + R, 10 μM MG132
  inhibition at 10 µM: 36.9%
[6]; sample ProtMS + R, 20 μM MG132
  ChT-L activity, Mean ± SE: 172 ± 70 ^# pmol AMC/min/μg protein
  inhibition at 20 µM: 39%
[6]; sample ProtMS + R, 50 μM MG132
  ChT-L activity, Mean ± SE: 89 ± 12 ^# pmol AMC/min/μg protein
  inhibition at 50 µM: 68.4%
[6]; sample ProtMS + SN (NMR supernatant), 10 μM MG132
  ChT-L activity, Mean ± SE: 126 ± 22 ^# pmol AMC/min/μg protein
[6]; sample ProtMS + SN, 10 μM MG132
  inhibition at 10 µM: 52.1%
[6]; [19]
  ChT-L activity, Mean ± SE: 116 ± 20 ^# pmol AMC/min/μg protein
  inhibition at 20 µM: 55.9%
[6]; [20]
  ChT-L activity, Mean ± SE: 84 ± 34 ^# pmol AMC/min/μg protein
  inhibition at 50 µM: 68.1%
[6]; sample ProtMS, 10 μM MG132
  ChT-L activity, Mean ± SE: 25 ± 0.1 pmol AMC/min/μg protein
  inhibition at 10 µM: 87.6%
[6]; sample ProtMS, 20 μM MG132
  ChT-L activity, Mean ± SE: 17 ± 0.2 pmol AMC/min/μg protein
  inhibition at 20 µM: 91.5%
[6]; sample ProtMS, 50 μM MG132
  ChT-L activity, Mean ± SE: 11 ± 0.1 pmol AMC/min/μg protein
  inhibition at 50 µM: 94.5%

## CC(C)CC(C=CS(C)(=O)=O)NC(=O)[C@H](CC(C)C)NC(=O)[C@H](CC(C)C)NC(=O)CCCCCNC(=O)CCCCCNC(=O)CCCCCNC(=O)CC12CC3CC(CC(C3)C1)C2 (stereo partly drawn) [Adh (VS), adamantane-acetyl-(6-aminohexanoyl)3-(leucinyl)3-vinyl-(methyl)-sulfone]
[7]; cytosolic extracts
  ChT-L IC50 in naked mole-rat relative to mouse cytosolic extracts: 22 fold
[7]; read-out: ChT-L IC50 NMR, cytosolic fraction, liver, ± S.E.
  IC50: 125 ± 5.6 µM
[3]; read-out: ChT-L IC50 Ms, cytosolic fraction, ± S.E.
  IC50: 5.56 ± 1.57 µM
[8]
  IC50: 80.6 ± 2.5 µM
[4]; read-out: T-L IC50 Ms, cytosolic fraction, ± S.E.
  IC50: 16.2 ± 1.9 µM

## CC(C)C[C@H](NC(=O)[C@H](Cc1ccccc1)NC(=O)c1cnccn1)B(O)O [BZ, bortezomib]
[9]; h26S without fr.23
  ablation of ChT-L activity of h26S: 75%
[9]; in the presence of fr. 23
  reduction of ChT-L activity of h26S: 30%

## NS(=O)(=O)C#Cc1ccccc1 [pifithrin-μ]
[1]
  effect on inhibition resistance / sensitivity to inhibition: attenuated resistance to inhibition
